# Source: ChEMBL document CHEMBL3244248, “Substituted 3-amino-1,1-diaryl-2-propanols as potential antidepressant agents” (J Med Chem, 1979)
# Calls of active or inactive are those of the source. The rule behind the calls is not given here.
# Key:
# [1] = test system: Ileum; assay: Anticholinergic effect in guinea pig ileum assessed as inhibition of acetylcholine-induced contraction; assay type: tissue-based; conditions: Cavia porcellus, read-out: pA2 (converted)
# In short: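 Guinea pig ileum contracted by acetylcholine. ED50 values were generated from a dose–response fit, p = D^E/(D^E + K^E), and converted to pA2. pA2 is the negative log10 of the molar antagonist concentration that reduces the effect of two equal acetylcholine doses to that of a single dose.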
# [2] = species: Mus musculus; assay: Anticholinergic effect in CFLP mouse assessed as mydriasis; conditions: in vivo
# [3] = Anticholinergic effect in sc dosed CFLP mouse assessed as inhibition of pilocarpine-induced salivation; assay type: organism-based; conditions: in vivo
# In short: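 Male CFLP mice (18–23 g), groups of eight. Vehicle or drug was given sc 20 min before urethane anaesthesia (1.8 g/kg sc), and pilocarpine (2 mg/kg sc) followed 10 min later. Salivation areas on chromatography paper were measured by planimeter every 5 min for 35 min. Percentage change from control was regressed against log dose to give an ED50 with fiducial limits.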
# [4] = test system: Mus musculus; assay: Antidepressant activity against reserpine-induced hypothermia CFLP mouse model assessed as change in esophageal temperature at 5 mg/kg, po treated before 2 to 24 hrs of reserpine challenge; assay type: functional, organism-based; design: dose 5 mg/kg
# In short: (§1)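 Male CFLP mice (18–23 g), two groups of five, received oral compound or vehicle 24, 18 and 2 h before iv reserpine base (1 mg/kg). Esophageal temperature was read before reserpine and at 2, 4 and 6 h. Test-minus-control mean differences at the three times were summed and corrected for the 0 h difference, giving Δ6 (°C).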
# [5] = test system: Mus musculus; assay: Antidepressant activity against reserpine-induced hypothermia CFLP mouse model assessed as change in esophageal temperature at 10 mg/kg, po treated before 2 to 24 hrs of reserpine challenge; assay type: functional, organism-based; design: dose 10 mg/kg; in short: as §1
# [6] = test system: Mus musculus; assay: Antidepressant activity against reserpine-induced hypothermia CFLP mouse model assessed as change in esophageal temperature < 5 degC at 30 mg/kg, po treated before 2 to 24 hrs of reserpine challenge
# [7] = test system: Mus musculus; assay: Antidepressant activity against reserpine-induced hypothermia CFLP mouse model assessed as change in esophageal temperature at 100 mg/kg, po treated before 2 to 24 hrs of reserpine challenge; assay type: functional, organism-based; design: dose 100 mg/kg; in short: as §1
# [8] = test system: Mus musculus; assay: Antidepressant activity against reserpine-induced hypothermia CFLP mouse model assessed as change in esophageal temperature < 5 degC at 100 mg/kg, po treated before 2 to 24 hrs of reserpine challenge; assay type: functional, organism-based; design: dose 100 mg/kg; in short: as §1
# [9] = test system: Brain; assay: In vivo inhibition of hydroxytryptamine-induced depletion of rat brain noradrenaline; assay type: functional
# [10] = test system: Rattus norvegicus; assay: Toxicity in substantia nigra lesioned rat assessed as turning behaviour up to 50 mg/kg, po; assay type: organism-based; design: dose 50 mg/kg, route oral; conditions: in vivo
# In short: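 Rats with a unilateral substantia nigra lesion, dosed orally at up to 50 mg/kg, and observed for turning.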
# [11] = Inhibition of radiolabeled dopamine uptake in whole rat brain synaptosome; assay type: functional, tissue-based
# [12] = Inhibition of radiolabeled noradrenaline uptake in whole rat brain synaptosome; assay type: functional, tissue-based
# [13] = test system: Mus musculus; assay: Toxicity in mouse assessed as CNS stimulation up to 8 mg/kg, po; assay type: organism-based, Central nervous system; design: dose 8 mg/kg, route oral; conditions: in vivo
# [14] = test system: Mus musculus; assay: Antidepressant activity against reserpine-induced hypothermia CFLP mouse model assessed as change in esophageal temperature at 1 mg/kg, po treated before 2 to 24 hrs of reserpine challenge; assay type: functional, organism-based; design: dose 1 mg/kg; in short: as §1
# [15] = Inhibition of radiolabeled 5-hydroxytryptamine uptake in whole rat brain synaptosome; assay type: functional, tissue-based
# [16] = test system: Mus musculus; assay: Antidepressant activity against reserpine-induced hypothermia CFLP mouse model assessed as change in esophageal temperature at 30 mg/kg, po treated before 2 to 24 hrs of reserpine challenge; assay type: functional, organism-based; design: dose 30 mg/kg; in short: as §1
# [17] = test system: Mus musculus; assay: Antidepressant activity against reserpine-induced hypothermia CFLP mouse model assessed as change in esophageal temperature at 3 mg/kg, po treated before 2 to 24 hrs of reserpine challenge; assay type: functional, organism-based; design: dose 3 mg/kg; in short: as §1
# [18] = test system: Mus musculus; assay: Antidepressant activity against reserpine-induced hypothermia CFLP mouse model assessed as change in esophageal temperature at 16 mg/kg, po treated before 2 to 24 hrs of reserpine challenge; assay type: functional, organism-based; design: dose 16 mg/kg; in short: as §1
# [19] = test system: Mus musculus; assay: Antidepressant activity against reserpine-induced hypothermia CFLP mouse model assessed as change in esophageal temperature at 6 mg/kg, po treated before 2 to 24 hrs of reserpine challenge; assay type: functional, organism-based; design: dose 6 mg/kg; in short: as §1
# [20] = test system: Mus musculus; assay: Antidepressant activity against reserpine-induced hypothermia CFLP mouse model assessed as change in esophageal temperature at 60 mg/kg, po treated before 2 to 24 hrs of reserpine challenge; assay type: functional, organism-based; design: dose 60 mg/kg; in short: as §1
# [21] = test system: Mus musculus; assay: Antidepressant activity against reserpine-induced hypothermia CFLP mouse model assessed as change in esophageal temperature at 4 mg/kg, po treated before 2 to 24 hrs of reserpine challenge; assay type: functional, organism-based; design: dose 4 mg/kg; in short: as §1
# [22] = test system: Mus musculus; assay: Antidepressant activity against reserpine-induced hypothermia CFLP mouse model assessed as change in esophageal temperature at 20 mg/kg, po treated before 2 to 24 hrs of reserpine challenge; assay type: functional, organism-based; design: dose 20 mg/kg; in short: as §1
compound,measurement,setting,value
CN(C)CC(O)C(c1ccccc1)c1ccc(F)cc1 (stereo unspecified),Kb,[1],15.8 µM
same,ED50,[2],26 mg/kg
same,ED50,[3],> 100 mg/kg
same,deltaT,[4],5.8 °C
CN(C)CC(O)C(c1ccc(F)cc1)c1ccc(F)cc1 (stereo unspecified),deltaT,[5],7.8 °C
CNCC(O)C(c1ccccc1)c1ccc(C)cc1 (stereo unspecified),Activity,[6],inactive
same,deltaT,[7],5.4 °C
CC(O)(CN)C(c1ccccc1)c1ccccc1 (stereo unspecified),Activity,[8],inactive
CN(C)CC(O)C(c1ccccc1)c1cccc(Cl)c1.Cl (stereo unspecified),Kb,[1],15.8 µM
same,ED50,[9],30 mg/kg
same,Activity,[10],Non-toxic
same,ED50,[2],42 mg/kg
same,ED50,[3],33 mg/kg
same,IC50,[11],8.9 µM
same,IC50,[12],1.2 µM
same,Activity,[13],Toxic
same,deltaT,[14],5.3 °C
same,IC50,[15],9.8 µM
CN(C)CC(OC(=O)c1ccccc1)C(c1ccccc1)c1cccc(Cl)c1 (stereo unspecified),deltaT,[5],5.2 °C
OC(CN1CCOCC1)C(c1ccccc1)c1ccccc1 (stereo unspecified),deltaT,[7],11 °C
CNCC(O)C(c1ccccc1)c1ccccc1Cl (stereo unspecified),deltaT,[4],8.6 °C
CNCC(O)C(c1ccccc1)c1ccc(Cl)cc1 (stereo unspecified),deltaT,[5],8.8 °C
CN(CCCO)CC(O)C(c1ccccc1)c1ccccc1 (stereo unspecified),deltaT,[16],12.4 °C
OC(CN1CCCCC1)C(c1ccccc1)c1ccccc1 (stereo unspecified),deltaT,[7],9.9 °C
CN(C)CC(O)C(c1ccccc1)c1cccc(Br)c1.Cl (stereo unspecified),Kb,[1],7.94 µM
same,ED50,[2],49 mg/kg
same,ED50,[3],> 100 mg/kg
same,deltaT,[4],12.4 °C
same,Activity,[17],inactive
CNCC(C)(O)C(c1ccccc1)c1ccccc1 (stereo unspecified),deltaT,[16],8.9 °C
Br.CN(C)CC(O)C(c1ccccc1)c1ccccc1 (stereo unspecified),Kb,[1],6.31 µM
same,ED50,[2],53 mg/kg
same,ED50,[3],36 mg/kg
same,deltaT,[4],5.3 °C
COC(c1ccccc1)(c1ccccc1)C(O)CN(C)C (stereo unspecified),deltaT,[7],6.9 °C
CN1CCN(CC(O)C(c2ccccc2)c2ccccc2)CC1 (stereo unspecified),deltaT,[16],6.3 °C
CCN(C)CC(O)C(c1ccccc1)c1ccccc1.Cl (stereo unspecified),Kb,[1],50.1 µM
same,ED50,[2],36 mg/kg
same,ED50,[3],43 mg/kg
same,Activity,[4],inactive
same,deltaT,[5],10.2 °C
CN(C)CC(O)C(c1ccccc1)c1cccc(C(F)(F)F)c1.Cl (stereo unspecified),Kb,[1],1.58 µM
same,ED50,[2],26 mg/kg
same,deltaT,[4],9 °C
Br.CN(C)C[C@@H](O)C(c1ccccc1)c1ccccc1,Kb,[1],7.94 µM
same,ED50,[2],46 mg/kg
same,ED50,[3],51 mg/kg
CN(C)CC(O)C(c1ccccc1)c1ccc(Cl)cc1.O=C(O)CCC(=O)O (stereo unspecified),Kb,[1],7.94 µM
same,ED50,[2],40 mg/kg
same,ED50,[3],71 mg/kg
same,deltaT,[18],6.3 °C
CN(C)CC(O)C(c1ccccc1)C1CCCCC1 (stereo in doubt; 39b),Activity,[8],inactive
CNCC(O)C(c1ccccc1)c1ccccc1.Cl (stereo unspecified),Kb,[1],10 µM
same,ED50,[2],144 mg/kg
same,ED50,[3],40 mg/kg
same,deltaT,[19],6.1 °C
CN(C)CC(O)C(c1ccccc1)c1ccc(Cl)c(Cl)c1 (stereo unspecified),deltaT,[5],7.2 °C
CN(C)CC(O)C(c1ccccc1)c1cc(Cl)cc(Cl)c1 (stereo unspecified),deltaT,[17],6.2 °C
Cc1ccccc1C(c1ccccc1)C(O)CN(C)C (stereo unspecified),deltaT,[5],10.4 °C
CN(C)CC(O)C(O)(c1ccccc1)c1ccc(F)cc1 (stereo unspecified),deltaT,[5],7.5 °C
OC(CNCc1ccccc1)C(c1ccccc1)c1ccccc1 (stereo unspecified),Activity,[8],inactive
CN(C)CC(O)C(c1ccccc1)c1cccs1 (stereo unspecified),deltaT,[20],8.4 °C
CN(C)CC(O)(c1ccccc1)C(c1ccccc1)c1ccccc1 (stereo unspecified),Activity,[6],inactive
CN(Cc1ccccc1)CC(O)C(c1ccccc1)c1ccc(F)cc1 (stereo unspecified),deltaT,[5],7.3 °C
CN(C)CC(O)C(c1ccccc1)C1CCCCC1 (stereo in doubt; 39a),Activity,[8],inactive
CN(C)CC(O)C(O)(c1ccccc1)c1ccccc1 (stereo unspecified),deltaT,[16],5.5 °C
CCN(CC)CC(O)C(c1ccccc1)c1ccccc1 (stereo unspecified),deltaT,[5],5 °C
CC(=O)OC(CN(C)C)C(c1ccccc1)c1ccccc1 (stereo unspecified),Activity,[21],inactive
same,deltaT,[4],10.2 °C
CN(C)CC(O)C(c1ccccc1)c1ccccc1Cl.Cl (stereo unspecified),Kb,[1],6.31 µM
same,ED50,[2],29 mg/kg
same,ED50,[3],24 mg/kg
same,deltaT,[14],6.6 °C
Br.CN(C)C[C@H](O)C(c1ccccc1)c1ccccc1,Kb,[1],3.16 µM
same,ED50,[2],26 mg/kg
same,ED50,[3],63 mg/kg
CN(C)CC(O)C(CCc1ccccc1)c1ccccc1 (stereo unspecified),deltaT,[7],7.4 °C
CN(C)CC(O)C(Cc1ccccc1)c1ccccc1 (stereo unspecified),deltaT,[16],8.6 °C
CN(Cc1ccccc1)CC(O)C(c1ccccc1)c1ccccc1 (stereo unspecified),deltaT,[5],6.1 °C
Cc1ccc(C(c2ccccc2)C(O)CN(C)C)cc1 (stereo unspecified),Activity,[8],inactive
NCC(O)C(c1ccccc1)c1ccccc1 (stereo unspecified),Activity,[8],inactive
CN(C)CCCN1c2ccccc2CCc2ccccc21 [IMIPRAMINE],Kb,[1],0.00126 µM
same,deltaT,[22],6.8 °C
same,ED50,[2],20 mg/kg
same,ED50,[3],3.3 mg/kg
COc1ccc(C(c2ccccc2)C(O)CN(C)C)cc1 (stereo unspecified),deltaT,[5],5.9 °C
